Each compound was assayed against T1, Aromatase (Homo sapiens, UniProt P11511) (assay: Inhibition of human aromatase using androstenedione as substrate assessed as remaining estrone level at 10 uM after 30 mins by LC-MS/MS analysis relative to control). Conditions: 0.5 h, read-out: Activity.
T1 sequence (P11511 whole entry): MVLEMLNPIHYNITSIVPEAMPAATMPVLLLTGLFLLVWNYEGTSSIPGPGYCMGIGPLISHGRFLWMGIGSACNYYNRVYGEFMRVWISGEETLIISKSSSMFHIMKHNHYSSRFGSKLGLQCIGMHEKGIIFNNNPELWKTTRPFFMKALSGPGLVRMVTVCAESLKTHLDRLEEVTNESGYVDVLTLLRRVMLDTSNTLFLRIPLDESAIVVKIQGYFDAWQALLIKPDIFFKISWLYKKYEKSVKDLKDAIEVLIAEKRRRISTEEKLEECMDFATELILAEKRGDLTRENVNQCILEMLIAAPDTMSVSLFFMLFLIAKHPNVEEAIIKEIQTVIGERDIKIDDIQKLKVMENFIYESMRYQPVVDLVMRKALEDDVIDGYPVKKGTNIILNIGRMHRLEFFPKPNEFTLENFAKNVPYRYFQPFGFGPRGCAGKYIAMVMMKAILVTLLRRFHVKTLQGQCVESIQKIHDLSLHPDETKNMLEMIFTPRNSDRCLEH
In short: (§1)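 cDNA-expressed human CYP19A1 supersomes at 0.05 mg/mL, with 1 µM androstenedione, 3.3 mM MgCl2 and an NADPH-generating system (glucose-6-phosphate, β-NADP+, glucose-6-phosphate dehydrogenase) in 0.1 M potassium phosphate, pH 7.4. Incubated 30 min at 37 °C, stopped with ethyl acetate plus cortisone internal standard, then liquid–liquid extraction. Estrone quantified by LC–MS/MS as % of control. Single concentration, mean of duplicates.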
`O=Cc1ccc(O)cc1O` showed an activity at 10 µM of 91.7%.
`O=C1c2ccc(O)cc2O[C@H](c2ccc(O)c(O)c2)[C@H]1O` (relative stereo) [FUSTIN] gave an activity at 10 µM of 110%.
With `O=C(O)c1ccc(O)cc1O` [2,4-DIHYDROXYBENZOIC ACID] the activity at 10 µM was 93.9%.
With `O=C1c2c(O)cc(O)cc2O[C@H](c2ccc(O)c(O)c2)[C@H]1O` [(+)-TAXIFOLIN] the activity at 10 µM was 90.7%.
Compound `O=C(/C=C/c1ccc(O)c(O)c1)c1ccc(O)cc1O` [BUTEIN] has an activity at 10 µM of 87.5%.
Work on `O=c1c(O)c(-c2ccc(O)c(O)c2)oc2cc(O)ccc12` [FISETIN] yielded an activity at 10 µM of 117%.
Compound `C[C@]12CCC(=O)C(O)=C1CC[C@@H]1[C@@H]2CC[C@]2(C)C(=O)CC[C@@H]12` [FORMESTANE] has an activity at 10 µM of 5.1%.
`O=C(O)c1cc(O)c(O)c(O)c1` [GALLIC ACID] gave an activity at 10 µM of 112%.
In the case of `O=C1c2ccc(O)cc2O[C@H](c2ccc(O)cc2)[C@H]1O` [GARBANZOL], the activity at 10 µM is reported as 99.3%.
`O=C(O)c1ccc(O)cc1` [PARABEN] gave an activity at 10 µM of 91.8%.
`O=C(O)c1ccc(O)c(O)c1` [PROTOCATECHUIC ACID] was tested, and the activity at 10 µM was 83.5%.
With `O=c1c(O)c(-c2ccc(O)c(O)c2)oc2cc(O)cc(O)c12` [QUERCETIN] the activity at 10 µM was 96%.
`O=c1c(O)c(-c2ccc(O)cc2)oc2cc(O)ccc12` [RESOKAEMPFEROL] was tested, and the activity at 10 µM was 102%.
`Oc1cccc(O)c1` [RESORCINOL] showed an activity at 10 µM of 91.8%.
In the case of `O=C1/C(=C/c2ccc(O)c(O)c2)Oc2cc(O)ccc21` [SULFURETIN], the activity at 10 µM is reported as 99%.

Each compound was assayed against T1, Aromatase (assay: Inhibition of human aromatase using androstenedione as substrate assessed as estrone formation at 10 uM after 30 mins by LC-MS/MS analysis). Conditions: not given.
In short: as §1
`C[C@]12CCC(=O)C(O)=C1CC[C@@H]1[C@@H]2CC[C@]2(C)C(=O)CC[C@@H]12` [FORMESTANE] gave an IC50 of 470 nM.

Same assay, conditions: human, 0.5 h, 10 µM
In the case of `C[C@]12CCC(=O)C(O)=C1CC[C@@H]1[C@@H]2CC[C@]2(C)C(=O)CC[C@@H]12` [FORMESTANE], the “inhibition (INH)” value is reported as “Dose-dependent effect”.

Source: ChEMBL document CHEMBL3233005 (Bioorg Med Chem Lett, 2014)
